Sampled rows, rich in hits. Any-hit rate of the full collection: about 2.1%.
MIN6 prolif = induces beta-cell replication in MIN6 cells; hit rate 0.29% among 330,000; AID 2380; proliferation, % at 10 µM; MIN6 cells proliferation, ATPlite luminescence, 48 h; cells starved in 0.2% serum; 100% = growth in 10% serum;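 active means compounds whose signal lies at least 3.5 SD above the mean of all wells on their plate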;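 further: 0% = DMSO-treated cells in low-serum medium and 100% = 10% serum control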
UCH37 DUB inh = inhibitors of human deubiquitinating enzyme UCH37; hit rate 0.33% among 330,000; inhibition, % (test concentration not listed); purified proteasome/UCH37, Ub-AMC cleavage fluorescence; AID 588478;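 active means mean inhibition over replicate wells above about 20%, limit read from the data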;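 further: 0% = compound-free wells with enzyme and 100% = wells lacking proteasome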
Target sequence (Q9Y5K5 whole entry, looked up): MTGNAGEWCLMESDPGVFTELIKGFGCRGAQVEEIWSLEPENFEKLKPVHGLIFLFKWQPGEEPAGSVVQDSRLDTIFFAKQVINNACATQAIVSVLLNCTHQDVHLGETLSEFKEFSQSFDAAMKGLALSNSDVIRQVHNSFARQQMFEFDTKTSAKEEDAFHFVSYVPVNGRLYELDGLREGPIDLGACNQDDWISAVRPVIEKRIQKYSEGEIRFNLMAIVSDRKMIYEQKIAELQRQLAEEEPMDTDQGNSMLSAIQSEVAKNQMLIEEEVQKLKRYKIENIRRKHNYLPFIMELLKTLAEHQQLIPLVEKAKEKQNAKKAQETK
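assay system = human UCH37 enzyme supplied as purified proteasome complex | amount = proteasome at 0.15 nM in the dispensed enzyme solution | schedule = 30 min compound-proteasome preincubation then 25 min substrate reaction, room temperature | measured by = fluorescence, ex 355 nm, em 460 nm | benchmarks = no-proteasome wells (full inhibition) and compound-free wells (no inhibition)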
hiPSC survival = hiPSC single-cell survival enhancement | hit rate 0.044% among 360,000 | ATPlite luminescence; 100% = ROCK inhibitor wells, 0% = DMSO | survival enhancement, % at 20 µM; in the data active means survival enhancement above about 18%;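 further: cells exposed to compounds for 16 hours before the ATP read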
CRFBP-R2 agonist = agonists of human CRF-binding protein/CRF-R2 receptor complex | HEK293 CRF-R2/CRF-BP, calcium dye fluorescence (FLIPR); percent of saturating CRF peptide response | activation, % at 13.2 µM | hit rate 0.46% among 350,000 | AID 588473;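 active means activation of at least 50%, plus an integration ratio under a set limit after plate pattern correction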;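 further: plate controls were neutral control wells without compound for no effect and CRF at EC100 for full effect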
Cardio protect = modulators protecting cardiomyocytes from myocardial damage | hit rate 0.63% among 360,000 | protection from H2O2 cell death, % at 20 µM | H9c2 cardiomyocytes, H2O2 injury protection, ATPLite, 2 h;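 active means compounds giving at least 50% protection of heart cells from peroxide-induced death in the single-dose screen, raw or plate-pattern-corrected value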;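 further: 0% = DMSO wells with peroxide and 100% = DMSO wells without peroxide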
CRFBP-R2 block = CRF-BP/CRF-R2 complex antagonism | HEK293 CRF-R2/CRF-BP, CRF-induced calcium fluorescence | inhibition, % at 11.8 µM | hit rate 0.59% among 350,000 | AID 588475;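 active means inhibition of the ligand-induced calcium signal above about 50% at the single tested concentration, limit read from the data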
* marks the source's active call; other numbers are inactive results; i = inactive; . = not tested or not shown.

SMILES | MIN6 prolif | UCH37 DUB inh | hiPSC survival | CRFBP-R2 agonist | Cardio protect | CRFBP-R2 block
CN1C(=O)c2cccc3c(Br)ccc(c23)C1=O | 6 | -2 | 1 | 0 | 5 | -17
CNC(=S)N=CNOCc1c(Cl)cccc1Cl | . | 3 | . | . | . | .
S=C(NCCc1ccccc1)N1CCc2ccccc2C1 | -3 | 22* | 2 | 0 | -13 | 16
CCCN1CCc2c(sc(NC(=O)c3ccc(S(=O)(=O)N(C)c4ccccc4)cc3)c2C(=O)NC)C1 | -6 | -6 | 1 | 63* | 16 | -63
CN(C(=O)CSc1nc(N)cc(=O)[nH]1)C1CCCCC1 | . | . | 0 | 0 | 1 | -9
Cc1cc(NN=C2CC(C)CC(C)(C)C2)nc2ccccc12 (stereo not drawn) | . | -6 | . | . | . | .
CCOc1ccc(C=NNc2nc(N3CCCC3)nc(N3CCCC3)n2)cc1OC | . | 4 | . | . | . | .
Cc1nn(C)cc1CN(C)C(=O)c1ccc(OC2CCN(Cc3ccccn3)CC2)cc1 | 2 | -2 | 0 | 2 | -6 | 57*
CC1(C)CC(=O)C(=Cc2cn(-c3ccccc3)nc2-c2ccc(Cl)cc2)C(=O)C1 | -6 | -1 | -2 | 58* | -34 | -41
CN(c1ccccc1)c1ccc(/C=C/[N+](=O)[O-])cc1 | . | . | -2 | 75* | -19 | -162
O=C(CNC(=O)c1ccc(Br)cc1)NN=Cc1cccnc1 | . | 2 | . | . | . | .
Cc1cc(=O)oc2c1ccc1oc(C(=NO)c3ccccc3)c(C)c12 | . | -3 | . | . | . | .
COc1cccc(C=NNC(=O)CN(C)S(=O)(=O)c2ccccc2)c1OC | . | -7 | . | . | . | .
Nc1nonc1-n1nnc(C(=O)N/N=C/c2ccccc2)c1CN1CCc2ccccc21 | 2 | . | 0 | 0 | 1 | -5
N#CC(C#N)=C1C=C2C=C(N3CCCCCC3)CCC2CC1 (stereo not drawn) | . | 4 | -1 | 216* | -9 | -170
Cc1nc(OCc2ccccc2)c2ccccc2n1 | 0 | 3 | 2 | 0 | 51* | 4
Cc1nn(CC(=O)NC2(C#N)CCCCC2)c(C)c1[N+](=O)[O-] | -7 | 0 | -3 | 0 | 1 | 12
N#Cc1c(N=Cc2ccc(-c3ccc(C(=O)O)c(Cl)c3)o2)sc2c1CCCC2 | . | 15 | . | . | . | .
COc1ccccc1/C=C/c1nc(S(=O)(=O)c2ccccc2)c(N(C)C)o1 | 0 | -391 | 0 | -1 | -1 | 72*
CCOC(=O)C1(CC(C)=NNC(N)=O)CC(C)(C)OC1=O (stereo not drawn) | . | 3 | . | . | . | .
CC(CC(=O)Nc1cccnc1)=NNC(=O)c1ccc([N+](=O)[O-])c(Cl)c1 | . | 1 | . | . | . | .
O=[N+]([O-])c1cccc(C=NNC2=NCCCCC2)c1 | . | 0 | . | . | . | .
CC(OC(=O)CCc1nc2ccccc2c(=O)[nH]1)C(=O)Nc1cccc(C(F)(F)F)c1 (stereo not drawn) | 0 | 6 | 2 | 4 | 34 | 6
C[N+](C)(C)c1ccc(C=NNc2nc(Cl)c(C#N)c(Cl)c2Cl)cc1 | . | 11 | . | . | . | .
Cc1ccc(Cn2c(CCNc3nc(-c4ccc(Cl)c([N+](=O)[O-])c4)cs3)nc3cc(C(=O)NCCCO)ccc32)cc1 | -8 | 1 | 2 | 2 | 70* | -11
SMILES | MIN6 prolif | UCH37 DUB inh | hiPSC survival | CRFBP-R2 agonist | Cardio protect | CRFBP-R2 block
Oc1c(Br)cc(Br)cc1C=NCc1ccc(F)cc1 | -5 | 5 | -1 | 14 | 60* | 8
CC(=O)Nc1sc(/C(C#N)=C/c2ccc(Cl)c(Cl)c2)nc1-c1ccc(C)cc1 | . | 7 | -1 | 281* | -7 | -320
CCOc1cc(NC(=O)C2CC2)c(OCC)cc1NC(=O)c1ccccn1 | 2 | -2 | 3 | -4 | 53* | 8
Cc1ccc(NC(=O)c2ncn(CCCNCC(C)c3ccccc3)n2)cc1C (stereo not drawn) | . | . | -3 | -4 | 10 | -6
Cc1ccc2nc(NCCC(=O)O)nc(-c3ccccc3)c2c1 | 6 | i | -2 | 146* | -8 | 38
COc1ccc(COC(=O)NN=C(C)CC(=O)Nc2ccc(Cl)cn2)cc1 | . | 1 | . | . | . | .
O=C(NN=Cc1ccc(O)cc1O)c1ccccc1NS(=O)(=O)c1cccs1 | -4 | -5 | 0 | -4 | 51* | -10
Cc1cc(N2CCCC2)ccc1C=Nn1cnnc1 | . | -36 | . | . | . | .
CC(CC(=O)Nc1ccc([N+](=O)[O-])cc1)=NNC(=O)c1ccccc1[N+](=O)[O-] | . | 7 | . | . | . | .
COc1ccc2noc3c2c1C(=O)c1ccccc1-3 | -6 | . | -1 | 169* | 10 | -115
COc1ccc(COc2cc(-c3cccc(OC)c3)nc3ccc(NC(=O)c4ccccc4)cc23)cc1 | -3 | -2 | -1 | 1 | 47 | 7
Cc1ccc(C(=O)Oc2ccc(Cl)c3cccnc23)cc1[N+](=O)[O-] | -6 | 5 | 4 | -2 | 53* | 22
CC(O)CNc1nc2c(c(=O)n(C)c(=O)n2C)n1C/C=C/c1ccccc1 (stereo not drawn) | -1 | 1 | -2 | 1 | 30 | 5
CCOc1ccc(NC(=S)Nc2ccc(OC)cc2)cc1 | -3 | 5 | 0 | 0 | 3 | 4
O=C(C1=NN(c2ccccc2)C2C(=O)N(c3ccccc3)C(=O)C12)c1ccccc1 (stereo not drawn) | 1 | -14 | 0 | 68* | 1 | -79
COc1ccc(C2/C=C\CN(C(=O)c3ccc(C)cc3)[C@H](Cc3ccccc3)C(=O)N2Cc2ccc(F)cc2)cc1 (stereo partly drawn) | -7 | 4 | -3 | 7 | 85* | 1
CCOC(=O)c1ccccc1NC(=O)c1ccc2c(=O)n3c(nc2c1)CCCCC3 | -5 | 0 | 1 | -1 | 51* | -1
COc1ccc(C=NNC(=O)c2cc(-c3ccccc3OC(C)C)nc3ccccc23)cc1CN1CCOCC1 | . | 1 | . | . | . | .
COc1ccc(N=c2oc3c(OC)cccc3cc2C(=O)NCc2ccco2)cc1OC | 2 | 3 | -2 | 1 | 52* | -9
ON1C(c2ccc(Cl)cc2Cl)N(O)[C@H]2CCCC[C@H]21 (stereo partly drawn) | -1 | 4 | -2 | -2 | -2 | 51*
O=C(O)c1ccc(-c2nc(-c3ccc(Cl)cc3)cs2)cc1 | . | -18 | 0 | -3 | -2 | 53*
NC(=O)c1nsc(C(=O)N(c2ccccc2F)C(C(=O)NCc2ccc(F)cc2)c2ccc(O)cc2)c1N (stereo not drawn) | -1 | . | 2 | 23 | 52* | -45
CCCc1n[nH]c2c1C(=NO)CC(c1ccccc1)C2 (stereo not drawn) | . | 3 | . | . | . | .
O=C(CSc1nnc(SCc2cccc3ccccc23)s1)NN=Cc1c[nH]c2ccccc12 | . | 2 | . | . | . | .

Bioassay records deposited in PubChem by several laboratories.
